Calls of active or inactive are those of the source. No cut-off for these calls is given here.
Assays:
A549 [1] = assay: Antimitotic activity against human A549 cells assessed as cell mitotic arrest at 5 uM after 22 hrs by DAPI/FITC staining-based laser fluorescence confocal microscopic analysis (reference value: 1.1 %); assay type: functional
A549 [2] = assay: Antimitotic activity against human A549 cells assessed as cell mitotic arrest at 1 uM after 22 hrs by DAPI/FITC staining-based laser fluorescence confocal microscopic analysis (reference value: 1.1 %); assay type: functional
A549 [3] = assay: Cell cycle arrest in human A549 cells assessed as accumulation at G2/M phase at 5 uM after 24 hrs by propidium iodide staining-based flow cytometry (reference value: 2.78 %); assay type: functional
A549 [4] = assay: Cell cycle arrest in human A549 cells assessed as accumulation at G2/M phase at 1 uM after 24 hrs by propidium iodide staining-based flow cytometry (reference value: 2.78 %); assay type: functional
A549 [5] = assay: Cell cycle arrest in human A549 cells assessed as accumulation at S phase at 1 uM after 24 hrs by propidium iodide staining-based flow cytometry (reference value: 9.12 %); assay type: functional
Tubulin (Homo sapiens) = Tubulin (Homo sapiens) (UniProt P68371+Q9H4B7+P0DPH7+P68366+Q13509+Q71U36+P04350+Q3ZCM7+P07437+P68363+Q9BQE3+Q6PEY2+Q13885+Q9BVA1+Q9BUF5); assay: Activation of tubulin (unknown origin) polymerization at 10 uM; assay type: protein-complex assay
In short: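 Purified brain tubulin (kit), final 3.0 mg/mL, in 80.0 mM PIPES sesquisodium pH 6.9, 2.0 mM MgCl2, 0.5 mM EGTA, 1 mM GTP, 10.2% glycerol; components prewarmed to 37 °C, reaction started by adding tubulin. A340 read each minute for 1 h. Single-point % stimulation used 10 μM compound; EC50 from 3.75, 7.5, 15, 30, 60 μM.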

A549 [6] = assay: Resistance index, ratio of IC50 for paclitaxel-resistant human A549 cells to IC50 for paclitaxel-sensitive human A549 cells; assay type: functional
In short: (§1)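 Log-phase cells (40000–50000 cells/mL) grown in DMEM with 10% fetal calf serum (5% CO2, 37 °C) and exposed 48 h to five concentrations, 3–5 replicates. Read-out was MTT with absorbance at 570 nm; IC50 reported as mean ± SD of three independent experiments. Resistant A549 and HeLa sublines were made by stepwise paclitaxel selection; resistance index = IC50(resistant)/IC50(sensitive).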

HeLa [7] = assay: Cytotoxicity against paclitaxel-resistant human HeLa cells after 48 hrs by MTT assay; assay type: functional, cell-based; in short: as §1
HeLa [8] = assay: Cytotoxicity against human HeLa cells after 48 hrs by MTT assay; assay type: functional, cell-based; details: Homo sapiens, HeLa, 48 h; in short: as §1
A549 [9] = assay: Induction of apoptosis in human A549 cells assessed as late apoptotic cells at 5 uM after 24 hrs by annexin V-FITC/propidium iodide staining-based flow cytometry (reference value: 1.02%); assay type: functional
A549 [10] = assay: Induction of apoptosis in human A549 cells assessed as late apoptotic cells at 1 uM after 24 hrs by annexin V-FITC/propidium iodide staining-based flow cytometry (reference value: 1.02%); assay type: functional
A549 [11] = assay: Induction of apoptosis in human A549 cells assessed as necrotic cells at 10 uM after 24 hrs by annexin V-FITC/propidium iodide staining-based flow cytometry (reference value: 2.76%); assay type: functional
A549 [12] = assay: Induction of apoptosis in human A549 cells assessed as necrotic cells at 5 uM after 24 hrs by annexin V-FITC/propidium iodide staining-based flow cytometry (reference value: 2.76%); assay type: functional
A549 [13] = assay: Induction of apoptosis in human A549 cells assessed as necrotic cells at 1 uM after 24 hrs by annexin V-FITC/propidium iodide staining-based flow cytometry (reference value: 2.76%); assay type: functional
A549 [14] = assay: Cell cycle arrest in human A549 cells assessed as accumulation at G2/M phase after 24 hrs by propidium iodide staining-based flow cytometry; assay type: functional
A549 [15] = assay: Induction of apoptosis in human A549 cells early apoptotic cells at 10 uM after 24 hrs by annexin V-FITC/propidium iodide staining-based flow cytometry (reference value: 0.73 %); assay type: functional
A549 [16] = assay: Induction of apoptosis in human A549 cells early apoptotic cells at 5 uM after 24 hrs by annexin V-FITC/propidium iodide staining-based flow cytometry (reference value: 0.73 %); assay type: functional
A549 [17] = assay: Induction of apoptosis in human A549 cells assessed as early apoptotic cells at 1 uM after 24 hrs by annexin V-FITC/propidium iodide staining-based flow cytometry (reference value: 0.73 %); assay type: functional
A549 [18] = assay: Effect on spindle microtubule dynamics in human A549 cells at 10 uM after 22 hrs by DAPI/FITC staining-based laser fluorescence confocal microscopic analysis; assay type: functional, cell-based
In short: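 Confocal imaging of A549 cells exposed for 22 h to compound or vehicle (0.2% DMSO final), added at 70% confluency after overnight growth. Fixation followed by 0.5% Triton X-100 permeabilization and 10% goat serum blocking; tubulin stained with FITC anti-α-tubulin (1:100, 2 h, 37 °C), nuclei counterstained with DAPI. Wide-field images taken at 10–15 random slide locations.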

A549 [19] = assay: Effect on spindle microtubule dynamics in human A549 cells at 10 uM after 22 hrs by DAPI/FITC staining-based laser fluorescence confocal microscopic analysis

COc1cc([C@@H]2C[C@]2(CO)C(=O)Nc2ccccc2Cl)cc(OC)c1OC
Activity (A549 [1]): 53.1% | Activity (A549 [2]): 37.4% | Activity (A549 [3]): 60.85% | Activity (A549 [4]): 51.68% | Activity (A549 [5]): 9.96% | Activity (Tubulin (Homo sapiens)): 24.3% | Ratio IC50 (A549 [6]): 1.2 | IC50 (HeLa [7]): 10.7 µM | IC50 (HeLa [8]): 8.1 µM | Activity (A549 [9]): 1.36% | Activity (A549 [10]): 2.82% | Activity (A549 [11]): 0.83% | Activity (A549 [12]): 2.04% | Activity (A549 [13]): 1.46% | Activity (A549 [14]): Dose-dependent effect | Activity (A549 [15]): 55.23% | Activity (A549 [16]): 37.4% | Activity (A549 [17]): 15.57% | Activity (A549 [18]): Active | Activity (A549 [19]): Active
